Assay results from publication PMC12814486 (Bioorganic & medicinal chemistry, 2025).
≈ marks a conversion by molar mass, not a printed value.

How the values were obtained:
[1] = Microsomal stability assay in liver microsomes; assay type: in vitro ADME; conditions: rat, pH 7.4
Summary of the method: (§1)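 Test compound was taken from a 1 mM DMSO stock. It was preincubated 5 min at 37 °C with liver microsomes in 0.1 M phosphate buffer, pH 7.4. Reaction was started with an NADPH regenerating system (glucose-6-phosphate, NADPH, glucose-6-phosphate dehydrogenase, MgCl2) and quenched with methanol at 0, 10, 20, 30 and 60 min. Samples were centrifuged and read by LC-MS SIM as peak area ratio to internal standard. k = negative slope of ln ratio vs time; CLint = k/P (P = protein concentration). Duplicates or triplicates were averaged.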

[2] = target: Kappa opioid (KOR) (Homo sapiens, UniProt P41145); assay: NIMH PDSP binding screen; conditions: read-out: Inhibition (%) Kappa opioid (KOR)
Sequence of Kappa opioid (KOR) (P41145 whole entry): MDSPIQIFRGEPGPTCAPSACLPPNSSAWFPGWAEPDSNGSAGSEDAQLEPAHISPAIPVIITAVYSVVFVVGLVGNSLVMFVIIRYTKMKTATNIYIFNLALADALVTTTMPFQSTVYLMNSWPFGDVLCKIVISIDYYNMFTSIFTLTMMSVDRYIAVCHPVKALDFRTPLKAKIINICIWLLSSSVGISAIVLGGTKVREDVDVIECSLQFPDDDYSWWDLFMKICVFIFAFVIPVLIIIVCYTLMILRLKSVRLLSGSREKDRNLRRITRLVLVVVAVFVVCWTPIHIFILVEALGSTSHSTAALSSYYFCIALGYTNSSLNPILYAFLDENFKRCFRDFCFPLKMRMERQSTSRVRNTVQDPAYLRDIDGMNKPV

[3] = Solubility assay; assay type: physicochemical; conditions: sodium phosphate buffer, pH 7.4, aqueous buffer, kinetic from dmso stock
[4] = target: T1, human FAAH (Homo sapiens, UniProt O00519); assay: FAAH inhibition assay; assay type: biochemical
T1 sequence (O00519 1-579): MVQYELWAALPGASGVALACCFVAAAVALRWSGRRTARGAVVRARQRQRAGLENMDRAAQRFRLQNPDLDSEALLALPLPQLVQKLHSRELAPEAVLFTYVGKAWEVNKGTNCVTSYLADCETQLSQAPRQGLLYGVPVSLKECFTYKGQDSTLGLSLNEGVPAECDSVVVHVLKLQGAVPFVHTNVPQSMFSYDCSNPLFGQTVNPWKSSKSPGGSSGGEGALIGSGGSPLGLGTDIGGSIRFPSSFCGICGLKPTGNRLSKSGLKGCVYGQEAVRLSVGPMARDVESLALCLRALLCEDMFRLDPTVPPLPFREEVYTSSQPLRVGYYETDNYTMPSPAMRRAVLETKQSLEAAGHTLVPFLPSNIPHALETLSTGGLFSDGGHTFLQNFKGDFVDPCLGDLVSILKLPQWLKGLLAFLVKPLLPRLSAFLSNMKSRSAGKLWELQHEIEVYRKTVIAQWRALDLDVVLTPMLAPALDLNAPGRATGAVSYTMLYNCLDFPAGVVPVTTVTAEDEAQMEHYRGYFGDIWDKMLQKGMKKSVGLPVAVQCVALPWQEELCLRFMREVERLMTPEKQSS

[5] = target: 5-HT1B (Homo sapiens, UniProt P28222); assay: NIMH PDSP binding screen; conditions: read-out: Inhibition (%) 5-HT1B
Sequence of 5-HT1B (P28222 whole entry, species assumed): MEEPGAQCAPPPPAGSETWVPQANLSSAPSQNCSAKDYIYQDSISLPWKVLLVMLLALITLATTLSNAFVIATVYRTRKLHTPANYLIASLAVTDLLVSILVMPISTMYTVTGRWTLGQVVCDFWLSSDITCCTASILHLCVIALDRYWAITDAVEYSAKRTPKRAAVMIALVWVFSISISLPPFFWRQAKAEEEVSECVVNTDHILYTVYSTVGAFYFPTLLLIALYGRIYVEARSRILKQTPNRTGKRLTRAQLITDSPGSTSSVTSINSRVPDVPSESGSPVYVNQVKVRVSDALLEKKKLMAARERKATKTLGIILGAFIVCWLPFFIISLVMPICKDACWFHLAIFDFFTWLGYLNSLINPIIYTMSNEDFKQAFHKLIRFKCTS

[6] = Microsomal stability assay in liver microsomes; assay type: in vitro ADME; conditions: human, pH 7.4
Summary of the method: as §1

[7] = target: T2, mouse sEH (Mus musculus, UniProt P34914); assay: sEH inhibition assay; assay type: biochemical
T2 sequence (P34914 1-554): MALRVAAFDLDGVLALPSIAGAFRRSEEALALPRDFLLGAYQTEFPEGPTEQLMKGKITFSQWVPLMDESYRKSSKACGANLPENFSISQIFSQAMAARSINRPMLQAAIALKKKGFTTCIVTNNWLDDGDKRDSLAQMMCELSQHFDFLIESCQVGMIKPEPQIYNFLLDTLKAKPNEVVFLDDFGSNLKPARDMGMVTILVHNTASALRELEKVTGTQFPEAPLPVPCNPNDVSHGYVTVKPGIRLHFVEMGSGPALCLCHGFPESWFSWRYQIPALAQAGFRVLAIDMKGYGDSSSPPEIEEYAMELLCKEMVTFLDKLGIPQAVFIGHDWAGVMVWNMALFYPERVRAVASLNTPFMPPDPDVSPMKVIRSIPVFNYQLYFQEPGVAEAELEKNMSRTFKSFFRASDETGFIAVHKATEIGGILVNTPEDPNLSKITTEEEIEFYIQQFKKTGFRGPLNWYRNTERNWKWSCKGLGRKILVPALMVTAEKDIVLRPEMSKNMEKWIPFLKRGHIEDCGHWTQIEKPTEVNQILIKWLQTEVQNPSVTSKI

[8] = target: Delta opioid (DOR) (Homo sapiens, UniProt P41143); assay: NIMH PDSP binding screen; conditions: read-out: Inhibition (%) Delta opioid (DOR)
Sequence of Delta opioid (DOR) (P41143 whole entry): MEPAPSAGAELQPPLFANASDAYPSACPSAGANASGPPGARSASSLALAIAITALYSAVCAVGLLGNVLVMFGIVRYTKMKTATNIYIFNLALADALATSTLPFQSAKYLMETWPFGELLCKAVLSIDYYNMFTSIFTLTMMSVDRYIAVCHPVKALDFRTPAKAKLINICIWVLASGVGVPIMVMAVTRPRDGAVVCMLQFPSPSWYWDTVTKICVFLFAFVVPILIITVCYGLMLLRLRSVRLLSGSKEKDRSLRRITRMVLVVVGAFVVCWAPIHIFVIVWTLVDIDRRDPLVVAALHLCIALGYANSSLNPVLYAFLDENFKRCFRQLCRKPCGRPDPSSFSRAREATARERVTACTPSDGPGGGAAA

[9] = target: Nociceptin (NOP) (Homo sapiens, UniProt P41146); assay: NIMH PDSP binding screen; conditions: read-out: Inhibition (%) Nociceptin (NOP)
Sequence of Nociceptin (NOP) (P41146 whole entry): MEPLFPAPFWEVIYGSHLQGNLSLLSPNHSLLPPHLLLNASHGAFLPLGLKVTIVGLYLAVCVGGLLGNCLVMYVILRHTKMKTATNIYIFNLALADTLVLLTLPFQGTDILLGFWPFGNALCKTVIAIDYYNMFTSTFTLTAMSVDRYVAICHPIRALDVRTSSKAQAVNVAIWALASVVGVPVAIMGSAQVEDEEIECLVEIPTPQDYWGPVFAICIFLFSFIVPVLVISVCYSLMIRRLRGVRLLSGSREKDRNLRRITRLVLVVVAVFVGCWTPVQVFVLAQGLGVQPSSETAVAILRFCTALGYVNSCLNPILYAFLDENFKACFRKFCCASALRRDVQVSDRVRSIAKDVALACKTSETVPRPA

[10] = target: T3, rat sEH (Rattus norvegicus, UniProt P80299); assay: sEH inhibition assay; assay type: biochemical
T3 sequence (P80299 1-554): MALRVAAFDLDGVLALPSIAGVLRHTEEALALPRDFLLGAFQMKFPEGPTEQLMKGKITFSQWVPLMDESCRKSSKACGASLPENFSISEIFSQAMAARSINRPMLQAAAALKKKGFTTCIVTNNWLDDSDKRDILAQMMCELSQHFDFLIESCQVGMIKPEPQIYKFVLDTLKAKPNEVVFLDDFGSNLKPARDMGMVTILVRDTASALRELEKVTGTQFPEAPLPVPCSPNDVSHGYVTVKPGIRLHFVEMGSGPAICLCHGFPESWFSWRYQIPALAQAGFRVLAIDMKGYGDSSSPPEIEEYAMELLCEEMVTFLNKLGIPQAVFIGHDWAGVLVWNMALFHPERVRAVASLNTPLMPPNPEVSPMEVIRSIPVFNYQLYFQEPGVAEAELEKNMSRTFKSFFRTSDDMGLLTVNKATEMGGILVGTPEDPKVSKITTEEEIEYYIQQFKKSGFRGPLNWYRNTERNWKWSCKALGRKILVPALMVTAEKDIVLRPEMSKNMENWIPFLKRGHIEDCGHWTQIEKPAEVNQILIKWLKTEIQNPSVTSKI

**Q.** Which half-life at 1 µM [1] does the source give for `O=C(Nc1ccc(-c2cnc3ccccc3n2)cc1)C1CCN(S(=O)(=O)c2ccccc2Cl)CC1` [Compound 4m, 1-((2-chlorophenyl)sulfonyl)-N-(4-(quinoxalin-2-yl)phenyl)piperidine-4-carboxamide] here?
**A.** The half-life at 1 µM was 26 min.

**Q.** What about the microsomal CLint at 1 µM [1] of the same compound?
**A.** Its microsomal CLint at 1 µM is 52.6 µL/min/mg.

**Q.** What about the inhibition at 10 µM [2] of the same compound?
**A.** The inhibition at 10 µM was 5.59 ± 6.57%.

**Q.** And the solubility [3]?
**A.** Its solubility is 31 to 63 µM (≈ 15.7 to 31.9 µg/mL).

**Q.** And the IC50 [4]?
**A.** The IC50 was 2.9 nM.

**Q.** What about the inhibition at 10 µM [5] of the same compound?
**A.** Its inhibition at 10 µM is 22.2 ± 6.67%.

**Q.** And the half-life at 1 µM [6]?
**A.** Its half-life at 1 µM is greater than 60 min.

**Q.** And the microsomal CLint at 1 µM [6]?
**A.** Its microsomal CLint at 1 µM is 22.5 µL/min/mg.

**Q.** What about the IC50 [7] of the same compound?
**A.** Its IC50 is 39.1 nM.

**Q.** And the inhibition at 10 µM [8]?
**A.** The inhibition at 10 µM was -0.23 ± 11.9%.

**Q.** What about the inhibition at 10 µM [9] of the same compound?
**A.** The inhibition at 10 µM was -5.22 ± 3.98%.

**Q.** And the IC50 [10]?
**A.** Its IC50 is 0.3 nM.
